Test [1] has as its system Calvarial osteoblast. Description: Induction of osteoblast differentiation in mouse calvarial osteoblast assessed as increase in ALP activity using PNPP as substrate at 0.000001 to 1 uM incubated activity for 48 hrs by spectrophotometric analysis relative to control. It is filed as functional, cell-based. Particulars: dose lower 1e-06 µM, dose upper 1.0 µM.
The subject of test [2] is Calvarial osteoblast. Description: Induction of osteoblast differentiation in mouse calvarial osteoblast assessed as increase in ERbeta expression at 10 nM incubated for 48 hrs by Western blot analysis. It counts as functional, cell-based. The gist of the method:
(§1)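 Calvarial osteoblasts at 60–70% confluence were treated ± compound for 48 h, with 100 pM E2 as positive control. Lysates (30 µg protein) were resolved on 10% SDS-PAGE, transferred to PVDF and probed for ER-α and ER-β with HRP secondaries and ECL detection. Bands were quantified by densitometry normalized to β-actin.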
For orientation: Immunoblotting shows a protein as a band on a membrane.

In test [3] the test system is Calvarial osteoblast. Description: Induction of osteoblast differentiation in mouse calvarial osteoblast assessed as increase in ERalpha expression at 10 nM incubated for 48 hrs by Western blot analysis. It counts as functional, cell-based. The method in brief: as §1
Test [4] relates to Mus musculus. As to the kind of experiment: In vivo osteogenic activity in ovariectomized BALB/c mouse assessed as increase in trabecular number administered via oral gavage for 1 month by microCT imaging analysis. It counts as functional, organism-based. Conditions: time 1.0 months. The gist of the method: (§2)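 Ovariectomized female balb/c mice, 8 weeks old, 10 per group, received 1.0 or 10.0 mg kg-1 once daily by oral gavage (gum acacia vehicle) for 4 weeks, alongside sham and Ovx vehicle groups. Femurs were scanned by microCT. BV/TV, Tb.N and Tb.Sp were derived by the mean intercept length method. Mean ± SE.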

Test [5] has as its system Mus musculus. As to the kind of experiment: In vivo osteogenic activity in ovariectomized BALB/c mouse assessed as increase in femur bone volume density administered via oral gavage for 1 month by microCT imaging analysis. It is filed as functional, organism-based. Conditions: time 1.0 months. The gist of the method: as §2
Test [6] relates to Mus musculus. As to the kind of experiment: In vivo osteogenic activity in ovariectomized BALB/c mouse assessed as decrease in trabecular spacing administered via oral gavage for 1 month by microCT imaging analysis. It is filed as functional, organism-based. Particulars: time 1.0 months. The gist of the method:
as §2

In ChEMBL document CHEMBL4680077, “Differentiation of skeletal osteogenic progenitor cells to osteoblasts with 3,4-diarylbenzopyran based amide derivatives: Novel osteogenic agents” (Eur J Med Chem, 2016) one finds Activity data, which are given here for 5 compounds.

Each structure is given as a SMILES string. Calls of active or inactive are those of the source. The calls are words filed in the database; no cut-off is given here.

In the case of `COc1ccc2c(c1)OC(C)(C)[C@H](c1ccccc1)[C@H]2c1ccc(OCCCCCC(=O)NCc2ccccn2)cc1`, the result in the test on Calvarial osteoblast [1] was Active.
For `C[C@]12CC[C@@H]3c4ccc(O)cc4CC[C@H]3[C@@H]1CC[C@@H]2O`, the outcome in the test with Calvarial osteoblast [2], in the test with Mus musculus [4], with Mus musculus [5] and with Mus musculus [6] was Active. Besides, the result with Calvarial osteoblast [3] was inactive.
In the case of `CCCCN(C)C(=O)CCCOc1ccc([C@H]2c3ccc(OC)cc3OC(C)(C)[C@@H]2c2ccccc2)cc1`, the outcome in the test on Calvarial osteoblast [1] was Active.
The same measure, in the same setting: to `COc1ccc2c(c1)OC(C)(C)[C@H](c1ccccc1)[C@H]2c1ccc(OCCCCC(=O)NCc2ccccn2)cc1` belongs “Active”; to `CCCCN(C)C(=O)CCCOc1ccc(C2=C(c3ccccc3)C(C)(C)Oc3cc(OC)ccc32)cc1`, “Active”.
